Compound activity from PubChem.
CHRM5 agonist: CHRM5 agonism in calcium assay; P08912; CHO-K1 hM5 cells, Fluo-8 calcium fluorescence; 0% DMSO wells, 100% maximal acetylcholine response; activation, % at 3 µM; 0.19% of 360,000 active; AID 624037;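 active = activation above the run's mean over test compounds plus 3 SD, cut at about 23% in these data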;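 also: signal is peak over basal fluorescence ratio across the kinetic read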
Target sequence (P08912 whole entry, looked up): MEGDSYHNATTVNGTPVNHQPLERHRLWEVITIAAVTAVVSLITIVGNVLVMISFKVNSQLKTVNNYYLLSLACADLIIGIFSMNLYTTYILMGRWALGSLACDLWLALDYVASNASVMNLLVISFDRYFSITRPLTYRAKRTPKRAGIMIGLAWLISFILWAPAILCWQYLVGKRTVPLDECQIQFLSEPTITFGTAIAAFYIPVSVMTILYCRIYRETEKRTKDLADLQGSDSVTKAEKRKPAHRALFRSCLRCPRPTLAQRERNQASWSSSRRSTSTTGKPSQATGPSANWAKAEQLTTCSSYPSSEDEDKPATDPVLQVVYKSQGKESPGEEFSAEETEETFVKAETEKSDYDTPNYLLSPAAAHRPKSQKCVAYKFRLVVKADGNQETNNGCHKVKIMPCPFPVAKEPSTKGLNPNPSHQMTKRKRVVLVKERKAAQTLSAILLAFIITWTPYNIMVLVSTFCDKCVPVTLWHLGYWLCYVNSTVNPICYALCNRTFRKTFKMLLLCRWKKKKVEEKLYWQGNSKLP
CHRM5 antagonist: blocks acetylcholine activation of human M5 receptor; P08912; CHO-hM5 cells, Fluo-8 calcium fluorescence, ACh EC80; inhibition, % at 3 µM; 0.59% of 360,000 active; AID 624040;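 active = inhibition above a per-plate cutoff, the mean of that plate's test compounds plus 3 SD, cut at about 27% in these data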
M5 PAM: potentiates acetylcholine response at human M5 receptor; AID 624038; CHO-K1 hM5, Fluo-8 calcium, ACh EC20 PAM; 0% = ACh EC20, 100% = ACh EC100; P08912; activation, % at 3 µM; 0.3% of 360,000 active;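 active = activation above the run cutoff, the mean activation of all test compounds plus 3 SD, cut at about 18% in these data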
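system = human M5 receptor in CHO-K1 cells | reagent = EC20 acetylcholine as agonist stimulus | compound dosing = single-point, 3 µM nominal | incubation = Fluo-8 loading 80 min at 37 °C plus 30 min room temperature | detection = Fluo-8 calcium dye fluorescence, kinetic read | benchmarks = low control EC20 acetylcholine (0%), high control EC100 acetylcholine (100%)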
CHRM4 agonist: CHRM4 agonism in calcium assay; P08173; CHO-K1 hM4/Gqi5, Fluo-8 calcium fluorescence; vehicle 0%, full acetylcholine response 100%; activation, % at 3 µM; 0.14% of 360,000 active; AID 624127;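 active = activation above the run mean over all test wells plus 3 SD, cut at about 32% in these data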;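 also: peak over basal fluorescence ratio per well then scaled between controls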
CHRM4 antagonist: antagonists of human muscarinic M4 receptor (CHRM4) | 0.73% of 360,000 active | P08173 | CHO-hM4 cells, ACh EC80, Fluo-8 calcium fluorescence | AID 624125 | inhibition, % at 3 µM;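 active = inhibition above its plate's cutoff, the mean inhibition of sample wells plus 3 SD, cut at about 27% in these data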
M4 PAM: CHRM4 positive allosteric modulation | activation, % at 3 µM | P08173 | 0.4% of 360,000 active | CHO-K1 hM4/Gqi5, Fluo-8 calcium fluorescence, ACh EC20; 0% = ACh EC20, 100% = maximal ACh;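 active = activation above its plate's cutoff, the mean activation of sample wells plus 3 SD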
Numbers stand for hits. This is a sample that favours compounds with a hit; in the whole collection about 1.9% have one here.

What do the screens show for `O=C(Nc1ccc(Oc2ccccc2)nc1)C1CCN(Cc2cccc(F)c2)CC1`?
CHRM5 agonist: inactive; CHRM5 antagonist: 31; M5 PAM: inactive; CHRM4 agonist: inactive; CHRM4 antagonist: inactive; M4 PAM: inactive

What do the screens show for `Cc1nc(-c2ccc(S(=O)(=O)Nc3ccc(S(N)(=O)=O)cc3)cc2)co1`?
CHRM5 agonist: inactive; CHRM5 antagonist: inactive; M5 PAM: 21; CHRM4 agonist: inactive; CHRM4 antagonist: inactive; M4 PAM: 14

Results for O=C(Nc1ccc2c(c1)OCO2)Nc1ccc(Br)cn1 ?
CHRM5 agonist: inactive; CHRM5 antagonist: inactive; M5 PAM: inactive; CHRM4 agonist: inactive; CHRM4 antagonist: inactive; M4 PAM: 41

Results for O=C(Cc1ccc(Cl)cc1)Nc1cccnc1 ?
CHRM5 agonist: inactive; CHRM5 antagonist: inactive; M5 PAM: inactive; CHRM4 agonist: inactive; CHRM4 antagonist: inactive; M4 PAM: 28

Results for O=C(Cn1nnc(-c2ccc(CN3CCOCC3)cc2)n1)N(c1ccccc1)c1ccccc1 ?
CHRM5 agonist: inactive; CHRM5 antagonist: inactive; M5 PAM: 23; CHRM4 agonist: inactive; CHRM4 antagonist: inactive; M4 PAM: inactive

How did CCN(CC(=O)Nc1ccc(Br)cc1)C(=O)Cc1cccc(F)c1 do in these assays?
CHRM5 agonist: inactive; CHRM5 antagonist: inactive; M5 PAM: inactive; CHRM4 agonist: inactive; CHRM4 antagonist: inactive; M4 PAM: inactive

What do the screens show for `O=c1oc2ccccc2n1CCCCCn1c(=O)oc2ccccc21`?
CHRM5 agonist: inactive; CHRM5 antagonist: inactive; M5 PAM: inactive; CHRM4 agonist: inactive; CHRM4 antagonist: inactive; M4 PAM: inactive

Results for O=C(O)c1ccccc1O ?
CHRM5 agonist: 26; CHRM5 antagonist: inactive; M5 PAM: inactive; CHRM4 agonist: inactive; CHRM4 antagonist: inactive; M4 PAM: inactive

Results for CC(=O)NS(=O)(=O)c1ccc(NC(=O)C2c3ccccc3Oc3ccccc32)cc1 ?
CHRM5 agonist: inactive; CHRM5 antagonist: inactive; M5 PAM: 22; CHRM4 agonist: inactive; CHRM4 antagonist: inactive; M4 PAM: inactive

Results for C[C@@H]1COC(=O)[C@H](CC(=O)OC(C)(C)C)C/C=C\C[C@H](CC(=O)N(CCO)Cc2ccccc2)C(=O)N1 ?
CHRM5 agonist: inactive; CHRM5 antagonist: inactive; M5 PAM: inactive; CHRM4 agonist: inactive; CHRM4 antagonist: inactive; M4 PAM: inactive

Results for COc1cccc(N2CCN(c3ncnc4c3cnn4-c3ccc(C)cc3C)CC2)c1 ?
CHRM5 agonist: inactive; CHRM5 antagonist: 46.7; M5 PAM: inactive; CHRM4 agonist: inactive; CHRM4 antagonist: 46.5; M4 PAM: inactive

What do the screens show for `COc1cc2c(cc1OC)C(c1cc(OC)c(OC)c(OC)c1)C1(O)C(=O)OCC1(O)C2` (stereo unspecified)?
CHRM5 agonist: inactive; CHRM5 antagonist: inactive; M5 PAM: inactive; CHRM4 agonist: inactive; CHRM4 antagonist: inactive; M4 PAM: inactive

What do the screens show for `Oc1ccc(Cl)cc1C1=NNC(c2cccs2)C1` (stereo unspecified)?
CHRM5 agonist: inactive; CHRM5 antagonist: inactive; M5 PAM: inactive; CHRM4 agonist: inactive; CHRM4 antagonist: inactive; M4 PAM: inactive

Results for CCN1CCN(CC(=O)N2c3ccccc3CC2C)CC1 (stereo unspecified) ?
CHRM5 agonist: inactive; CHRM5 antagonist: inactive; M5 PAM: inactive; CHRM4 agonist: inactive; CHRM4 antagonist: inactive; M4 PAM: inactive

How did O=C(O)CN1C(=O)C(=O)N(Cc2ccccc2F)C1=O do in these assays?
CHRM5 agonist: inactive; CHRM5 antagonist: inactive; M5 PAM: inactive; CHRM4 agonist: inactive; CHRM4 antagonist: inactive; M4 PAM: inactive

How did Cc1nc2nc(SCC(=O)NCCCN3CCCC(C)C3)nn2c(C)c1Cc1ccccc1Cl (stereo unspecified) do in these assays?
CHRM5 agonist: inactive; CHRM5 antagonist: inactive; M5 PAM: inactive; CHRM4 agonist: inactive; CHRM4 antagonist: 31; M4 PAM: inactive

What do the screens show for `CC(=O)N1CCN(S(=O)(=O)c2cccc(C(=O)NC3CCCC(C)C3C)c2)CC1` (stereo unspecified)?
CHRM5 agonist: inactive; CHRM5 antagonist: inactive; M5 PAM: inactive; CHRM4 agonist: inactive; CHRM4 antagonist: inactive; M4 PAM: inactive

How did CC(=O)c1c(C)[nH]c(C(=O)OCCCCN2C(=O)c3ccccc3C2=O)c1C do in these assays?
CHRM5 agonist: inactive; CHRM5 antagonist: 31; M5 PAM: inactive; CHRM4 agonist: inactive; CHRM4 antagonist: inactive; M4 PAM: inactive

What do the screens show for `O=C(Nc1nc2ccc(S(=O)(=O)N3CCCCC3)cc2s1)C1CCCO1` (stereo unspecified)?
CHRM5 agonist: inactive; CHRM5 antagonist: inactive; M5 PAM: inactive; CHRM4 agonist: inactive; CHRM4 antagonist: inactive; M4 PAM: 34

How did Cc1ccc(SCC(=O)OCC(=O)N(C)CC(=O)Nc2ccc(F)cc2)cc1C do in these assays?
CHRM5 agonist: 49.9; CHRM5 antagonist: inactive; M5 PAM: inactive; CHRM4 agonist: 52.0; CHRM4 antagonist: inactive; M4 PAM: inactive

How did O=C(NCCO[N+](=O)[O-])c1cccnc1 do in these assays?
CHRM5 agonist: inactive; CHRM5 antagonist: 37.7; M5 PAM: inactive; CHRM4 agonist: inactive; CHRM4 antagonist: 73.6; M4 PAM: inactive

What do the screens show for `Cc1ccc(S(=O)(=O)c2nnn3c2nc(NCCCN2CCCC2=O)c2ccccc23)cc1C`?
CHRM5 agonist: inactive; CHRM5 antagonist: inactive; M5 PAM: inactive; CHRM4 agonist: inactive; CHRM4 antagonist: inactive; M4 PAM: inactive

How did CN(C(=O)c1cc(S(=O)(=O)N2CCOCC2)cs1)c1ccccc1 do in these assays?
CHRM5 agonist: inactive; CHRM5 antagonist: inactive; M5 PAM: inactive; CHRM4 agonist: inactive; CHRM4 antagonist: inactive; M4 PAM: inactive

How did CCc1ccc(NC2=NCC(=O)N2Cc2ccc3c(c2)OCO3)cc1 do in these assays?
CHRM5 agonist: inactive; CHRM5 antagonist: inactive; M5 PAM: inactive; CHRM4 agonist: inactive; CHRM4 antagonist: inactive; M4 PAM: 20.8

Results for CC1(c2nc3ccccc3[nH]2)c2ccccc2C(=O)N1Cc1ccccn1 (stereo unspecified) ?
CHRM5 agonist: inactive; CHRM5 antagonist: inactive; M5 PAM: inactive; CHRM4 agonist: inactive; CHRM4 antagonist: inactive; M4 PAM: inactive

Results for O=C(NCCNC(=O)c1ccc(Cl)cc1Cl)c1ccco1 ?
CHRM5 agonist: inactive; CHRM5 antagonist: inactive; M5 PAM: inactive; CHRM4 agonist: inactive; CHRM4 antagonist: inactive; M4 PAM: 16.4

What do the screens show for `COC(=O)c1ccc(C2SCC(=O)N2Cc2ccccc2)cc1` (stereo unspecified)?
CHRM5 agonist: inactive; CHRM5 antagonist: inactive; M5 PAM: inactive; CHRM4 agonist: inactive; CHRM4 antagonist: inactive; M4 PAM: inactive

How did C=CCNc1nc(Nc2ccc(OC)cc2)nc(OC)n1 do in these assays?
CHRM5 agonist: inactive; CHRM5 antagonist: inactive; M5 PAM: 18; CHRM4 agonist: inactive; CHRM4 antagonist: inactive; M4 PAM: inactive
